# Experimental data from different studies.
# Compare with care: the assays were run in different laboratories.
# Target: Bone morphogenetic protein receptor type-1A (BMPR1A, Homo sapiens, UniProt P36894)
Structure (SMILES),effect on,action,technique,concentration,measurement,result
Cc1noc([C@H]2C[C@@H](c3ccc(C(F)(F)F)cc3)CN(C(=O)N3CCS(=O)(=O)C3)C2)n1,binding,,competition with immobilised ligand,1 µM,remaining binding,100%
Cc1ccc(C(=O)Nc2ccc(CN3CCN(C)CC3)c(C(F)(F)F)c2)cc1C#Cc1cnc2cccnn12,enzyme activity,,,23.5 nM,remaining activity,97%
Nc1cnc(N2CCc3cc(S(=O)(=O)Nc4c(F)cc(Cl)cc4F)cc(N4CCCC4=O)c32)nc1,cell-free assay,,competition with immobilised ligand,1 µM,remaining binding,91%
Nc1ncnc2occ(-c3ccc(NC(=O)Nc4cc(C(F)(F)F)ccc4F)cc3)c12,cell-free assay,,,20 µM,remaining signal,100%
O=C(Nc1cnn(-c2csc(C(=O)NC3COC3)c2)c1)Nc1ccccc1Cl,enzyme activity,inhibitor,,5 µM,remaining activity,105%
CC(C)(C)c1nc2c(s1)c1nc(N)ncc1c1ccc(NS(=O)(=O)c3c(F)cccc3F)c(F)c12,enzyme activity,inhibitor,radiometric,1 µM,remaining activity,96%
CCOc1cc(-c2nncn2C)ccc1Nc1ncc2cc(C)nc(NCC(C)(C)C)c2n1,cell-free assay,,TR-FRET,1 µM,inhibition,≤ 15%
Cc1sc(C(=O)NC2COC2)cc1-n1cc(NC(=O)Nc2c(F)cccc2Cl)cn1,enzyme activity,inhibitor,,10 µM,remaining activity,92.5%
CC(C)(C)c1nc(-c2cccc(NS(=O)(=O)c3c(F)cccc3F)c2F)c(-c2ccnc(N)n2)s1,enzyme activity,inhibitor,radiometric,1 µM,remaining activity,48%
